ChEMBL document CHEMBL1240409, “Design, synthesis and evaluation of (E)-alpha-benzylthio chalcones as novel inhibitors of BCR-ABL kinase” (Bioorg Med Chem, 2010)
The source made the active and inactive calls. The rule behind the calls is not given here.

Columns and labels:
K562 = test: Growth inhibition of human K562 cells expressing p210Bcr/Abl after 96 hrs by trypan blue exclusion assay; format: functional, cell-based; details: K562, 96 h
Procedure, shortened: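 K562 cells were kept in RPMI with 10% FBS and penicillin–streptomycin at 37 °C under 5% CO2. Cells were seeded at 1 × 10^5 cells/mL with a range of compound concentrations, using DMSO as the negative control. After 96 h, viability was counted by Trypan blue exclusion and expressed as percent of DMSO control to derive GI50.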

[1] = molecular target: Tyrosine-protein kinase Lyn (Homo sapiens, UniProt P07948); test: Inhibition of GST-tagged recombinant LynB after 20 mins by autoradiography
Procedure, shortened: (§1)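 Kinase reactions were started by adding 1 µg recombinant substrate with unlabelled and 32P-labelled ATP. They ran 20 min at 30 °C and were stopped with 2× Laemmli buffer, then boiled 2 min and resolved on 12% SDS–PAGE. Substrate phosphorylation bands on autoradiograms were quantified by densitometry and plotted against log drug concentration. IC50 came from sigmoidal variable-slope nonlinear regression.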

[2] = molecular target: Cyclin-dependent kinase 1 (Homo sapiens, UniProt P06493); test: Inhibition of GST-tagged recombinant CDK1 after 20 mins by autoradiography; procedure, shortened: as §1
Cyclin-dependent kinase 1, sequence (P06493 whole entry): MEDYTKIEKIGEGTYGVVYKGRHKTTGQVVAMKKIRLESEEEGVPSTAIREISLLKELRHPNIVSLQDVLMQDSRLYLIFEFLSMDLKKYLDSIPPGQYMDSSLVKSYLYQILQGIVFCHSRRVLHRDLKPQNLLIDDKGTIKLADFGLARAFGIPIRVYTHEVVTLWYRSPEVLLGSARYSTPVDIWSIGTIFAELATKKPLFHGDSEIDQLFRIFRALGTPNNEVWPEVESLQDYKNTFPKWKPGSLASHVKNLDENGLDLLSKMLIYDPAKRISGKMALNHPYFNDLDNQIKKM

[3] = molecular target: Proto-oncogene tyrosine-protein kinase Src (Homo sapiens, UniProt P12931); test: Inhibition of GST-tagged recombinant Src after 20 mins by autoradiography; procedure, shortened: as §1
Proto-oncogene tyrosine-protein kinase Src, sequence (P12931 2-536 limits assumed): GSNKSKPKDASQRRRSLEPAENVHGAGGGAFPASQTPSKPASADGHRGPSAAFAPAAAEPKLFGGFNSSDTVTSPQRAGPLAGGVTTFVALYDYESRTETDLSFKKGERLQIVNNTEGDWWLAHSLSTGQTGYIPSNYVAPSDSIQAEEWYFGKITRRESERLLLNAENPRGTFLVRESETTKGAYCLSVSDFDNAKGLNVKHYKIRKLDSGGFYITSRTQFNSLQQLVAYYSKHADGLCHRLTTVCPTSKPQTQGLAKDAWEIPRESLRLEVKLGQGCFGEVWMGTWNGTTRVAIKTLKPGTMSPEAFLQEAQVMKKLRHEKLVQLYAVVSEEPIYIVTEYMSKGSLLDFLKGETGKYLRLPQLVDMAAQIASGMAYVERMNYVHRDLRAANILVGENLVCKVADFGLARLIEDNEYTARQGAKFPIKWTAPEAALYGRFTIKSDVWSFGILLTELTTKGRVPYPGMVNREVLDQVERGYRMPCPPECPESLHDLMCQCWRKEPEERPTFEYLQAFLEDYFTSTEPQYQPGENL

Bcr/Abl fusion protein [4] = molecular target: T1, Bcr/Abl fusion protein (Homo sapiens, UniProt P00519); test: Inhibition of Bcr-Abl after 20 mins by autoradiography; format: protein assay; procedure, shortened: as §1
T1 sequence (P00519 whole entry, the tested form may be a part): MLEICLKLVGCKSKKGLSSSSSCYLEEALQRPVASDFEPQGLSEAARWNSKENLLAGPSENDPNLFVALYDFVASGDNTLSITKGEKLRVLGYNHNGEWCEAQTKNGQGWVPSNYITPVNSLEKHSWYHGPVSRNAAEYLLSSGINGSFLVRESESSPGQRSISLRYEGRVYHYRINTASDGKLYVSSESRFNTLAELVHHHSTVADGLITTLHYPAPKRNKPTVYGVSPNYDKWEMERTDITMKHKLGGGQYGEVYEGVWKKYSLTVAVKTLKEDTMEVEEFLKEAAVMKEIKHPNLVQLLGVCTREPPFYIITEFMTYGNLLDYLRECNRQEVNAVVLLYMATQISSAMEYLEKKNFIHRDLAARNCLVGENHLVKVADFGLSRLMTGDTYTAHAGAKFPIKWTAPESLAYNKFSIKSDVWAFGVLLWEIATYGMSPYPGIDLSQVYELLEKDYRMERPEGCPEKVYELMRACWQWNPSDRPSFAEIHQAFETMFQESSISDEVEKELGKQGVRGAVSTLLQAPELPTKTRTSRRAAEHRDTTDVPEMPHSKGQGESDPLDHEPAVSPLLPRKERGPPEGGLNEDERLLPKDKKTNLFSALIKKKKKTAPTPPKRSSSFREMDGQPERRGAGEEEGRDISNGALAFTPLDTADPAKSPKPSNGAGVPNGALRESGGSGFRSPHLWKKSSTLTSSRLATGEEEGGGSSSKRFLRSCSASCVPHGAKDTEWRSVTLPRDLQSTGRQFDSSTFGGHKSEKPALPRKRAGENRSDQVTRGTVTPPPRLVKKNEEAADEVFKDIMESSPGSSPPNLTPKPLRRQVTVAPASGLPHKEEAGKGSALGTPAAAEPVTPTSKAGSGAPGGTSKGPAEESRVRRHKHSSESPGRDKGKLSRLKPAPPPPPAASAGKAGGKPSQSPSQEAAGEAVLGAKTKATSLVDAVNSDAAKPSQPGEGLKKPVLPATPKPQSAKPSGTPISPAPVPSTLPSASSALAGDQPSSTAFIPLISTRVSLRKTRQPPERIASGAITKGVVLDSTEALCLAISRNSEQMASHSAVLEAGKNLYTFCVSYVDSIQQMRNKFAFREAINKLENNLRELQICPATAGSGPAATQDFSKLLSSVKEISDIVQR
T1 sequence (P11274 whole entry, further chain, the tested form may be a part): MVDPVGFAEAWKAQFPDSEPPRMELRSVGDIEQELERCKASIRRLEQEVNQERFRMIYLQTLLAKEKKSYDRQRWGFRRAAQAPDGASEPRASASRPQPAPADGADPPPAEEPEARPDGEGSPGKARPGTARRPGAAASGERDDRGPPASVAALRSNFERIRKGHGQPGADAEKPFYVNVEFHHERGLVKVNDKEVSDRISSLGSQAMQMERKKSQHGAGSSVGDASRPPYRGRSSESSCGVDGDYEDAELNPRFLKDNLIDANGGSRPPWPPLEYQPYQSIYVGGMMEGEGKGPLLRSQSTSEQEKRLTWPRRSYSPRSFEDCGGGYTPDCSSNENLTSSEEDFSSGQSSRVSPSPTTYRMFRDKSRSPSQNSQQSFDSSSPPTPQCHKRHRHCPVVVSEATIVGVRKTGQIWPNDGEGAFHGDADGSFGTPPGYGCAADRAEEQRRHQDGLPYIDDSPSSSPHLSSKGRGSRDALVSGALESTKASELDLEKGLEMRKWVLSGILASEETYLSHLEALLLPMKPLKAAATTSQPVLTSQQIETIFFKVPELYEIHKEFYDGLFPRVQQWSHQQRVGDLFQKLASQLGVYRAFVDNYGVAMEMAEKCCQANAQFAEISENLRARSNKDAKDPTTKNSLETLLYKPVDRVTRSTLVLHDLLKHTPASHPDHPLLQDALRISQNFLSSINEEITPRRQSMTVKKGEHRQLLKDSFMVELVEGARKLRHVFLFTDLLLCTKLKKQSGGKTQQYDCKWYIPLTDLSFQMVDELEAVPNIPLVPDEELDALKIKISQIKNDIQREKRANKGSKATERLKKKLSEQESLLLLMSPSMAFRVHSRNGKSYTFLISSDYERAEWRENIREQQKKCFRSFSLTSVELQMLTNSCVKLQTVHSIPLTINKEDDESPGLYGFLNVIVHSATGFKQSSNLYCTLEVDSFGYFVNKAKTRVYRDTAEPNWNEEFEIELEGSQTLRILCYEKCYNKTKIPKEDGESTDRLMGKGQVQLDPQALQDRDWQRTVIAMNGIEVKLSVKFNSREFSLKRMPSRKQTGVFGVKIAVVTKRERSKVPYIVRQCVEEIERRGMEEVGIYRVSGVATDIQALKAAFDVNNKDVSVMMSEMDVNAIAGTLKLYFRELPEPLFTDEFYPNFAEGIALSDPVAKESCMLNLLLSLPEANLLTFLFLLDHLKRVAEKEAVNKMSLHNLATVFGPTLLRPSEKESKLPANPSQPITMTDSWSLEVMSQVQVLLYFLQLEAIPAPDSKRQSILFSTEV

DU-145 = test: Growth inhibition of human DU145 cells after 96 hrs by trypan blue exclusion assay; format: functional; details: DU-145, 96 h
[5] = molecular target: Epidermal growth factor receptor (Homo sapiens, UniProt P00533); test: Inhibition of EGFR by immunoprecipitation assay
[6] = molecular target: Receptor tyrosine-protein kinase erbB-2 (Homo sapiens, UniProt P04626); test: Inhibition of ErbB2 by immunoprecipitation assay
Receptor tyrosine-protein kinase erbB-2, sequence (P04626 whole entry, the tested form may be a part): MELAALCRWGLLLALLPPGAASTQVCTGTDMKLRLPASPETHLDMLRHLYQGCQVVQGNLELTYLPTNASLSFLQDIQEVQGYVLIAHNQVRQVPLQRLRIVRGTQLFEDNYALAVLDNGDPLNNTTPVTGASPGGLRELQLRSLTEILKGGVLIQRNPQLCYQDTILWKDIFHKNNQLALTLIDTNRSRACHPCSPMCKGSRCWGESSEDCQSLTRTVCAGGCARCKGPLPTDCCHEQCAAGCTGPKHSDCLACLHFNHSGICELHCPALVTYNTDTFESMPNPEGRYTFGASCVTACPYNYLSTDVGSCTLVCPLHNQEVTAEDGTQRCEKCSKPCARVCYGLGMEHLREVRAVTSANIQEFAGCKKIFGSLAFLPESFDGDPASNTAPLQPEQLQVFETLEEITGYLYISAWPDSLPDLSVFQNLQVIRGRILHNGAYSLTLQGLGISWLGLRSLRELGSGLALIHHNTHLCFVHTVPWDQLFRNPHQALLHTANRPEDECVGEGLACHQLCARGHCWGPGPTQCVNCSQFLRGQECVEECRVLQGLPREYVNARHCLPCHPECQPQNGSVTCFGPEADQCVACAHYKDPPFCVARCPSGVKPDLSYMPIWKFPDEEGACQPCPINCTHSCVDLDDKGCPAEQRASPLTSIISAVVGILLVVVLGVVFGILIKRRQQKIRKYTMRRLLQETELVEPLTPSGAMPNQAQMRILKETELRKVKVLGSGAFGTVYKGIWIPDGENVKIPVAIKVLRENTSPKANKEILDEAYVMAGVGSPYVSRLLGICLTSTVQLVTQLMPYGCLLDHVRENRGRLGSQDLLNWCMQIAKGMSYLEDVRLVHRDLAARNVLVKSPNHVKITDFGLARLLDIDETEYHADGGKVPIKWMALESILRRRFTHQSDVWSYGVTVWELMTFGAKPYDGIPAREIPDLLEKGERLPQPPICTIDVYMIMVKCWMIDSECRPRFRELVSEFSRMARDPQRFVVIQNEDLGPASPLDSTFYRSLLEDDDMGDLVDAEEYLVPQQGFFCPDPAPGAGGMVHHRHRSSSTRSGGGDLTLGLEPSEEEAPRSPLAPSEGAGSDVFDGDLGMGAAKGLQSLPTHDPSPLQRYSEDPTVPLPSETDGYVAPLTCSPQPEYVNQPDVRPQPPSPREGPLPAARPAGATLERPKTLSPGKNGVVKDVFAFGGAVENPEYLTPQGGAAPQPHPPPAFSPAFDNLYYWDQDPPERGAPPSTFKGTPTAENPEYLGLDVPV

[7] = molecular target: Bcr/Abl fusion protein (Homo sapiens) (UniProt P00519+P11274); test: Inhibition of BCR/ABL p210 autophosphorylation in human K562 cells at 0.2 to 10 uM after 2 hrs by Western blot analysis; format: cell-based
Procedure, shortened: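 Exponentially growing K562 cells were treated for 2 h with rising compound concentrations, diluted from 10 mM DMSO stocks via 1000× DMSO working stocks, or with DMSO vehicle. Lysates were run on 10% SDS–PAGE. Blots were probed sequentially for phospho-BCR-ABL and total BCR-ABL, detected with infrared-dye secondaries, and quantified by densitometry. The phospho signal was normalized to total, with % inhibition relative to vehicle.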

[8] = Aqueous solubility of the compound; format: physicochemical; details: buffer
Bcr/Abl fusion protein [9] = molecular target: T1, Bcr/Abl fusion protein; test: Inhibition of BCR/ABL p210 autophosphorylation in human K562 cells after 2 hrs by Western blot analysis; format: cell-based
[10] = molecular target: Serine/threonine-protein kinase PLK1 (Homo sapiens, UniProt P53350); test: Inhibition of GST-tagged recombinant PLK1 after 20 mins by autoradiography; procedure, shortened: as §1
Serine/threonine-protein kinase PLK1, sequence (P53350 whole entry): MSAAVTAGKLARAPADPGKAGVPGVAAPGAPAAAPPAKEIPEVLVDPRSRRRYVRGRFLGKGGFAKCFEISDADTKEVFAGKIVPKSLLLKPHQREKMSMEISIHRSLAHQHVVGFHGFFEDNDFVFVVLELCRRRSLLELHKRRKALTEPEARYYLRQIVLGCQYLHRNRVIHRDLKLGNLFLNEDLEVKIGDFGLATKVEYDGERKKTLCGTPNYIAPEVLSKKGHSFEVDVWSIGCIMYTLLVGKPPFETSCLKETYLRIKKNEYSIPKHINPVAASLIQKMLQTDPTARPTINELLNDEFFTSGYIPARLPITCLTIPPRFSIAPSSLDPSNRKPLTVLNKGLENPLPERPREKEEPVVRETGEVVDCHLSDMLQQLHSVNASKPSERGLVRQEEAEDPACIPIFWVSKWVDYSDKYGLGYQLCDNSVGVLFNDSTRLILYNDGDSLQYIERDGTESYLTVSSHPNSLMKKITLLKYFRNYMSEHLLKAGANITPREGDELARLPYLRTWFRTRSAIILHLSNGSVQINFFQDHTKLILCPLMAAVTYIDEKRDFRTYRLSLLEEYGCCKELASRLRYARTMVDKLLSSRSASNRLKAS

## O=C(O)c1ccc(C(=O)/C(=C\c2ccc(F)c([N+](=O)[O-])c2)SCc2ccc(Br)cc2)cc1
K562
  GI50: < 1 µM
  IC50: 0.3 µM
[1]
  IC50: 17 µM
[2]
  IC50: > 50 µM
[3]
  IC50: 13.2 µM
Bcr/Abl fusion protein [4]
  IC50: 0.75 µM
DU-145
  GI50: 1 µM
[5]
  IC50: > 20 µM
[6]
  IC50: > 10 µM
[7]
  inhibition: Active
[8]
  solubility: < 1000 µg/mL
Bcr/Abl fusion protein [9]
  IC50: 0.5 µM
[10]
  IC50: > 50 µM
